Data as given in ChEMBL document CHEMBL1134439, “Radioiodinated styrylbenzenes and thioflavins as probes for amyloid aggregates” (J Med Chem, 2001).

What was measured:
Mus musculus [1] = assay: Biodistribution was measured in mice heart 6 hours after intravenous injection of [125I]-labeled styrylbenzene.; type: ADME, organism-based; conditions: in vivo
Procedure, shortened: (§1)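 ICR mice (2-3 months old, 20-30 g) under ether anesthesia received 5-10 µCi ¹²⁵I tracer in 0.15 mL saline by tail-vein injection. Animals were killed by cardiac excision at set times post-injection. Organs were removed, weighed and γ-counted. Values are % dose per organ against diluted injectate aliquots, taking blood and muscle as 7% and 40% of body weight. Mean of 3-4 mice ± SD.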

Mus musculus [2] = assay: Biodistribution was measured in mice heart 60 minutes after intravenous injection of [125I]-labeled styrylbenzene.; type: ADME, organism-based; conditions: in vivo, 1 h; procedure, shortened: as §1
Mus musculus [3] = assay: Biodistribution was measured in mice kidney 2 minutes after intravenous injection of [125I]-labeled styrylbenzene.; type: ADME, organism-based; conditions: in vivo; procedure, shortened: as §1
Mus musculus [4] = assay: Biodistribution was measured in mice kidney 24 hours after intravenous injection of [125I]-labeled styrylbenzene.; type: ADME, organism-based; conditions: in vivo; procedure, shortened: as §1
Mus musculus [5] = assay: Biodistribution was measured in mice kidney 30 minutes after intravenous injection of [125I]-labeled styrylbenzene.; type: ADME, organism-based; conditions: in vivo, 0.5 h; procedure, shortened: as §1
Mus musculus [6] = assay: Biodistribution was measured in mice kidney 6 hours after intravenous injection of [125I]-labeled styrylbenzene.; type: ADME, organism-based; conditions: in vivo; procedure, shortened: as §1
Mus musculus [7] = assay: Biodistribution was measured in mice kidney 60 minutes after intravenous injection of [125I]-labeled styrylbenzene.; type: ADME, organism-based; conditions: in vivo, 1 h; procedure, shortened: as §1
Mus musculus [8] = assay: Biodistribution was measured in mice liver 2 minutes after intravenous injection of [125I]-labeled styrylbenzene.; type: ADME, organism-based; conditions: in vivo; procedure, shortened: as §1
Mus musculus [9] = assay: Biodistribution was measured in mice liver 24 hours after intravenous injection of [125I]-labeled styrylbenzene.; type: ADME, organism-based; conditions: in vivo; procedure, shortened: as §1
Mus musculus [10] = assay: Biodistribution was measured in mice liver 30 minutes after intravenous injection of [125I]-labeled styrylbenzene.; type: ADME, organism-based; conditions: in vivo, 0.5 h; procedure, shortened: as §1
Mus musculus [11] = assay: Biodistribution was measured in mice liver 60 minutes after intravenous injection of [125I]-labeled styrylbenzene.; type: ADME, organism-based; conditions: in vivo, 1 h; procedure, shortened: as §1
Mus musculus [12] = assay: Biodistribution was measured in mice muscle 30 minutes after intravenous injection of [125I]-labeled styrylbenzene.; type: ADME, organism-based, Muscle tissue; conditions: in vivo, 0.5 h; procedure, shortened: as §1
Mus musculus [13] = assay: Biodistribution was measured in mice muscle 6 hours after intravenous injection of [125I]-labeled styrylbenzene.; type: ADME, organism-based, Muscle tissue; conditions: in vivo; procedure, shortened: as §1
Mus musculus [14] = assay: Biodistribution was measured in mice muscle 60 minutes after intravenous injection of [125I]-labeled styrylbenzene.; type: ADME, organism-based, Muscle tissue; conditions: in vivo, 1 h; procedure, shortened: as §1
Mus musculus [15] = assay: Biodistribution was measured in mice skin 2 minutes after intravenous injection of [125I]-labeled styrylbenzene.; type: ADME, organism-based, Zone of skin; conditions: in vivo; procedure, shortened: as §1
Mus musculus [16] = assay: Biodistribution was measured in mice skin 24 hours after intravenous injection of [125I]-labeled styrylbenzene.; type: ADME, organism-based, Zone of skin; conditions: in vivo; procedure, shortened: as §1
Mus musculus [17] = assay: Biodistribution was measured in mice skin 30 minutes after intravenous injection of [125I]-labeled styrylbenzene.; type: ADME, organism-based, Zone of skin; conditions: in vivo, 0.5 h; procedure, shortened: as §1
Mus musculus [18] = assay: Biodistribution was measured in mice skin 6 hours after intravenous injection of [125I]-labeled styrylbenzene.; type: ADME, organism-based, Zone of skin; conditions: in vivo; procedure, shortened: as §1
Mus musculus [19] = assay: Biodistribution was measured in mice skin 60 minutes after intravenous injection of [125I]-labeled styrylbenzene.; type: ADME, organism-based, Zone of skin; conditions: in vivo, 1 h; procedure, shortened: as §1
Mus musculus [20] = assay: Biodistribution was measured in mice spleen 2 minutes after intravenous injection of [125I]-labeled styrylbenzene.; type: ADME, organism-based; conditions: in vivo; procedure, shortened: as §1
Mus musculus [21] = assay: Biodistribution was measured in mice spleen 24 hours after intravenous injection of [125I]-labeled styrylbenzene.; type: ADME, organism-based; conditions: in vivo
Mus musculus [22] = assay: Biodistribution was measured in mice spleen 30 minutes after intravenous injection of [125I]-labeled styrylbenzene.; type: ADME, organism-based; conditions: in vivo, 0.5 h
Procedure, shortened: (§2)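 ICR mice (2-3 months old, 20-30 g) under ether anesthesia; 0.15 mL saline containing 5-10 µCi ¹²⁵I tracer injected into tail vein. Sacrifice by cardiac excision at set times; organs removed, weighed, γ-counted. Expressed as % dose per organ versus diluted aliquots of injectate. Mean of three or four mice ± SD.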

Mus musculus [23] = assay: Biodistribution was measured in mice spleen 60 minutes after intravenous injection of [125I]-labeled styrylbenzene.; type: ADME, organism-based; conditions: in vivo, 1 h; procedure, shortened: as §2
Mus musculus [24] = assay: Biodistribution was measured in mice blood 2 minutes after intravenous injection of [125I]-labeled styrylbenzene.; type: ADME, organism-based; conditions: in vivo; procedure, shortened: as §1
Mus musculus [25] = assay: Biodistribution was measured in mice blood 24 hours after intravenous injection of [125I]-labeled styrylbenzene.; type: ADME, organism-based; conditions: in vivo; procedure, shortened: as §1
Mus musculus [26] = assay: Biodistribution was measured in mice blood 30 minutes after intravenous injection of [125I]-labeled styrylbenzene.; type: ADME, organism-based; conditions: in vivo, 0.5 h; procedure, shortened: as §1
Mus musculus [27] = assay: Biodistribution was measured in mice lung 2 minutes after intravenous injection of [125I]-labeled styrylbenzene.; type: ADME, organism-based; conditions: in vivo; procedure, shortened: as §1
Mus musculus [28] = assay: Biodistribution was measured in mice lung 24 hours after intravenous injection of [125I]-labeled styrylbenzene.; type: ADME, organism-based; conditions: in vivo, in the assay text read “thioflavin” for “styrylbenzene”; procedure, shortened: as §1
Mus musculus [29] = assay: Biodistribution was measured in mice lung 30 minutes after intravenous injection of [125I]-labeled styrylbenzene.; type: ADME, organism-based; conditions: in vivo, 0.5 h; procedure, shortened: as §1
Mus musculus [30] = assay: Biodistribution was measured in mice lung 6 hours after intravenous injection of [125I]-labeled styrylbenzene.; type: ADME, organism-based; conditions: in vivo, in the assay text read “thioflavin” for “styrylbenzene”; procedure, shortened: as §1
Mus musculus [31] = assay: Biodistribution was measured in mice lung 60 minutes after intravenous injection of [125I]-labeled styrylbenzene.; type: ADME, organism-based; conditions: in vivo, 1 h; procedure, shortened: as §1
Mus musculus [32] = assay: Biodistribution was measured in mice muscle 2 minutes after intravenous injection of [125I]-labeled styrylbenzene.; type: ADME, organism-based, Muscle tissue; conditions: in vivo, in the assay text read “thioflavin” for “styrylbenzene”; procedure, shortened: as §1
Mus musculus [33] = assay: Biodistribution was measured in mice muscle 24 hours after intravenous injection of [125I]-labeled styrylbenzene.; type: ADME, organism-based, Muscle tissue; conditions: in vivo; procedure, shortened: as §1
Mus musculus [34] = assay: Biodistribution was measured in mice brain 6 hours after intravenous injection of [125I]-labeled styrylbenzene; type: ADME, organism-based; conditions: in vivo; procedure, shortened: as §1
Mus musculus [35] = assay: Biodistribution was measured in mice brain 60 minutes after intravenous injection of [125I]-labeled styrylbenzene; type: ADME, organism-based; conditions: in vivo, 1 h; procedure, shortened: as §1
Mus musculus [36] = assay: Biodistribution was measured in mice heart 2 minutes after intravenous injection of [125I]-labeled styrylbenzene.; type: ADME, organism-based; conditions: in vivo; procedure, shortened: as §1
Mus musculus [37] = assay: Biodistribution was measured in mice heart 24 hours after intravenous injection of [125I]-labeled styrylbenzene.; type: ADME, organism-based; conditions: in vivo; procedure, shortened: as §1
Mus musculus [38] = assay: Biodistribution was measured in mice heart 30 minutes after intravenous injection of [125I]-labeled styrylbenzene.; type: ADME, organism-based; conditions: in vivo, 0.5 h; procedure, shortened: as §1
Mus musculus [39] = assay: Biodistribution was measured in mice blood 6 hours after intravenous injection of [125I]-labeled styrylbenzene.; type: ADME, organism-based; conditions: in vivo; procedure, shortened: as §1
Mus musculus [40] = assay: Biodistribution was measured in mice blood 60 minutes after intravenous injection of [125I]-labeled styrylbenzene.; type: ADME, organism-based; conditions: in vivo, 1 h; procedure, shortened: as §1
Mus musculus [41] = assay: Biodistribution was measured in mice brain 2 minutes after intravenous injection of [125I]-labeled styrylbenzene; type: ADME, organism-based; conditions: in vivo, in the assay text read “thioflavin” for “styrylbenzene”; procedure, shortened: as §1
Mus musculus [42] = assay: Biodistribution was measured in mice brain 24 hours after intravenous injection of [125I]-labeled styrylbenzene; type: ADME, organism-based; conditions: in vivo, in the assay text read “thioflavin” for “styrylbenzene”; procedure, shortened: as §1
Mus musculus [43] = assay: Biodistribution was measured in mice brain 30 minutes after intravenous injection of [125I]-labeled styrylbenzene; type: ADME, organism-based; conditions: in vivo, 0.5 h; procedure, shortened: as §1
[44] = molecular target: Amyloid-beta precursor protein (Homo sapiens, UniProt P05067); assay: Inhibition constant for aggregates of amyloid beta compared to [125I]IMSB
Amyloid-beta precursor protein, sequence (P05067 whole entry): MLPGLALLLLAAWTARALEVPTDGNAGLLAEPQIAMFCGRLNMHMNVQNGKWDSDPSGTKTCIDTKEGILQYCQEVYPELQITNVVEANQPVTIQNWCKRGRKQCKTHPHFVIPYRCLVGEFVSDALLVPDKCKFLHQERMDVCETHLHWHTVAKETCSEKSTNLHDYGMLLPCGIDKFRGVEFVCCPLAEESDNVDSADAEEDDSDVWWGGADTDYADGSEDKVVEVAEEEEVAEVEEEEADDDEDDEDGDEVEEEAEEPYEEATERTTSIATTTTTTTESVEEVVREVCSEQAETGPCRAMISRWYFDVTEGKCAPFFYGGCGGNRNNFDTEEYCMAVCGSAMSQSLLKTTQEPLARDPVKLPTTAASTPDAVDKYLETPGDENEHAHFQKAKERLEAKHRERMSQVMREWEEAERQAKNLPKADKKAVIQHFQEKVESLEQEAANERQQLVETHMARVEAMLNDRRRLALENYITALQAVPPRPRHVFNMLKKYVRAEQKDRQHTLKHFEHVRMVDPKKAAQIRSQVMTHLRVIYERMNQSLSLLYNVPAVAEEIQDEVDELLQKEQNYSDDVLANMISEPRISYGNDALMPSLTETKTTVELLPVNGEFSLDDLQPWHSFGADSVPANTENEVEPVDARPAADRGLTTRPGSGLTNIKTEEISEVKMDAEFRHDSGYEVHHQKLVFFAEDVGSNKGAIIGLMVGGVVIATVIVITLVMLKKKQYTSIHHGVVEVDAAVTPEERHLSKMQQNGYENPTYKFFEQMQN
Procedure, shortened: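 Aβ(1-40) or Aβ(1-42) aggregated at 0.5 or 0.25 mg/mL respectively in pH 7.4 buffer (10 mM sodium phosphate, 1 mM EDTA), 37 °C, 36-42 h with shaking. Competition against ¹²⁵I radioligand with fibrils 10-50 nM (final), 10% EtOH, 1 mL. Incubation 3 h room temperature. Bound ligand collected by GF/B filtration, γ-counted. Ki by nonlinear regression. Mean ± SEM, three experiments in duplicate.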

Mus musculus [45] = assay: Biodistribution was measured in mice liver 6 hours after intravenous injection of [125I]-labeled styrylbenzene.; type: ADME, organism-based; conditions: in vivo, in the assay text read “thioflavin” for “styrylbenzene”; procedure, shortened: as §1
Mus musculus [46] = assay: Biodistribution was measured in mice spleen 6 hours after intravenous injection of [125I]-labeled thioflavin.; conditions: in vivo

- Dose/organ (Mus musculus [1]): 0.22%
- Dose/organ (Mus musculus [2]): 0.66%
- Dose/organ (Mus musculus [3]): 6.46%
- Dose/organ (Mus musculus [4]): 1.15%
- Dose/organ (Mus musculus [5]): 8.06%
- Dose/organ (Mus musculus [6]): 3.62%
- Dose/organ (Mus musculus [7]): 7.99%
- Dose/organ (Mus musculus [8]): 28.84%
- Dose/organ (Mus musculus [9]): 3.05%
- Dose/organ (Mus musculus [10]): 21.22%
- Dose/organ (Mus musculus [11]): 17.2%
- Dose/organ (Mus musculus [12]): 18.82%
- Dose/organ (Mus musculus [13]): 6.65%
- Dose/organ (Mus musculus [14]): 19.46%
- Dose/organ (Mus musculus [15]): 4.06%
- Dose/organ (Mus musculus [16]): 1.64%
- Dose/organ (Mus musculus [17]): 6.07%
- Dose/organ (Mus musculus [18]): 3.17%
- Dose/organ (Mus musculus [19]): 5.63%
- Dose/organ (Mus musculus [20]): 0.89%
- Dose/organ (Mus musculus [21]): 0.08%
- Dose/organ (Mus musculus [22]): 0.87%
- Dose/organ (Mus musculus [23]): 0.6%
- Dose/organ (Mus musculus [24]): 8.02%
- Dose/organ (Mus musculus [25]): 0.41%
- Dose/organ (Mus musculus [26]): 5.15%
- Dose/organ (Mus musculus [27]): 12.8%
- Dose/organ (Mus musculus [28]): 0.44%
- Dose/organ (Mus musculus [29]): 4.14%
- Dose/organ (Mus musculus [30]): 1.15%
- Dose/organ (Mus musculus [31]): 3.38%
- Dose/organ (Mus musculus [32]): 13.24%
- Dose/organ (Mus musculus [33]): 2.44%
- Dose/organ (Mus musculus [34]): 1.08%
- Dose/organ (Mus musculus [35]): 1.89%
- Dose/organ (Mus musculus [36]): 2.19%
- Dose/organ (Mus musculus [37]): 0.08%
- Dose/organ (Mus musculus [38]): 0.69%
- Dose/organ (Mus musculus [39]): 1.49%
- Dose/organ (Mus musculus [40]): 4.16%
- Dose/organ (Mus musculus [41]): 1.5%
- Dose/organ (Mus musculus [42]): 0.91%
- Dose/organ (Mus musculus [43]): 1.59%
- Ki [44]: > 2000 nM
- Dose/organ (Mus musculus [45]): 5.79%
- Dose/organ (Mus musculus [46]): 0.22%
Structure (SMILES): CN1CCN(c2ccc(-c3nc4ccc(I)cc4s3)cc2)CC1
